ChEMBL document CHEMBL4265871, “Novel alkylated azoles as potent antifungals” (Eur J Med Chem, 2017)
Converted amounts (≈) assume the structure as drawn. The source made the active and inactive calls. No cut-off for these calls is given here.

Columns and labels:
Candida albicans [1] = assay: Antifungal activity against ITC and FLC-resistant Candida albicans ATCC MYA-1003 incubated for 48 hrs by modified CLSI M27-A3 protocol based method; assay type: functional; conditions: ATCC MYA-1003, 48 h
Method in brief: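 Because these Candida strains show trailing growth, MIC-2 was read, meaning 50% growth inhibition. Caspofungin and voriconazole were tested here; other controls came from earlier work.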

Pichia kudriavzevii = assay: Antifungal activity against Candida krusei ATCC 6258 incubated for 48 hrs by modified CLSI M27-A3 protocol based method; assay type: functional; conditions: ATCC 6258, 48 h, read-out: MIC100
Method in brief: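 For C. albicans ATCC 10231, C. krusei ATCC 6258 and C. parapsilosis ATCC 22019, MIC-0 was read, meaning complete growth inhibition. For azole controls, MIC-2 (50% growth inhibition) was reported instead. Caspofungin and voriconazole were tested here; other controls came from earlier work.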

Aspergillus flavus = assay: Antifungal activity against Aspergillus flavus ATCC MYA-3631 incubated for 48 hrs by CLSI M38-A2 protocol based method; assay type: functional; conditions: ATCC MYA-3631, 48 h, read-out: MIC100
[2] = Toxicity in human A549 cells assessed as reduction in cell viability incubated for 24 hrs by resazurin dye based assay
Method in brief: (§1)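 Toxicity tested in the nucleated lines A549 and BEAS-2B to give EC50 values. Selectivity index is EC50 against the mammalian line divided by the MIC against a given fungal strain.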

[3] = Toxicity in human BEAS2B cells assessed as reduction in cell viability incubated for 24 hrs by resazurin dye based assay; conditions: BEAS-2B cells; method in brief: as §1
[4] = Selectivity index, ratio of EC50 for toxicity in human BEAS2B cells to MIC50 for antifungal activity against ITC and FLC-susceptible Candida albicans ATCC MYA-2876; assay type: cell-based; conditions: BEAS-2B cells, read-out: Selectivity Index
Method in brief: (§2)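 Ratio of the compound's EC50 against BEAS-2B cells to its MIC against the named C. albicans strain. […] For C. albicans strains other than ATCC 10231, trailing growth meant MIC-2 was taken, meaning 50% growth inhibition.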

[5] = Selectivity index, ratio of EC50 for toxicity in human BEAS2B cells to MIC50 for antifungal activity against ITC and FLC-susceptible Candida albicans ATCC MYA-2310; assay type: cell-based; conditions: BEAS-2B cells, read-out: Selectivity Index; method in brief: as §2
[6] = Selectivity index, ratio of EC50 for toxicity in human A549 cells to MIC50 for antifungal activity against Candida glabrata ATCC 2001; assay type: cell-based; conditions: read-out: Selectivity Index
Method in brief: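 Selectivity index is the EC50 against the mammalian line (A549 or BEAS-2B) divided by the MIC against the given fungal strain.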

[7] = Selectivity index, ratio of […] for toxicity in human BEAS2B cells to MIC50 for antifungal activity against Aspergillus nidulans ATCC 38163; assay type: cell-based; conditions: BEAS-2B cells, read-out: Selectivity Index
[8] = Selectivity index, ratio of […] for toxicity in human A549 cells to MIC50 for antifungal activity against Aspergillus terreus ATCC MYA-3633; assay type: cell-based; conditions: read-out: Selectivity Index
A549 = assay: Toxicity in human A549 cells assessed as cell viability at 15.6 ug/ml incubated for 24 hrs by resazurin dye based assay; conditions: a549, 24 h
BEAS-2B = assay: Toxicity in human BEAS2B cells assessed as cell viability at 15.6 ug/ml incubated for 24 hrs by resazurin dye based assay
[9] = Selectivity index, ratio of EC50 for toxicity in human BEAS2B cells to MIC50 for antifungal activity against Candida krusei ATCC 6258; conditions: BEAS-2B cells
[10] = Selectivity index, ratio of EC50 for toxicity in human A549 cells to MIC for antifungal activity against Candida parapsilosis ATCC 22019
[11] = Selectivity index, ratio of EC50 for toxicity in human BEAS2B cells to MIC for antifungal activity against Candida parapsilosis ATCC 22019; conditions: BEAS-2B cells
Candida albicans [12] = assay: Fungistatic activity against Candida albicans ATCC 10231 at 0.5 times MIC incubated for 3 to 12 hrs by time kill assay; assay type: functional, organism-based
Candida albicans [13] = assay: Effect on growth of Candida albicans ATCC 10231 assessed as increase in microbial growth at 0.5 times MIC incubated for 24 hrs by time kill assay; assay type: functional
Candida albicans [14] = assay: Fungistatic activity against Candida albicans ATCC 10231 at 1 times MIC incubated for 3 to 12 hrs by time kill assay; assay type: functional, organism-based
Candida albicans [15] = assay: Fungistatic activity against Candida albicans ATCC 10231 assessed as reduction in microbial growth at 1 times MIC incubated for 24 hrs by time kill assay; assay type: functional
Candida albicans [16] = assay: Fungicidal activity against Candida albicans ATCC 10231 assessed as reduction in microbial growth at 4 times MIC incubated for 9 hrs by time kill assay; assay type: functional
Candida albicans [17] = assay: Induction of membrane permeabilization in Candida albicans ATCC 10231 at 1 to 4 times MIC incubated for 1 hr by propidium iodide staining based fluorescence microscopy; assay type: functional, organism-based
Method in brief: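 C. albicans ATCC 10231 treated at 1× and 4× MIC and stained with propidium iodide, a membrane-impermeant dye, to detect membrane damage. Untreated cells, FLC (7.8 µg/mL) and KANB (C14) (7.8 µg/mL) serve as comparators.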

[18] = Hemolytic activity in mouse erythrocytes assessed as hemolysis level at 1.95 ug/ml incubated for 1 hr at 37 degC; assay type: ADME, cell-based, Erythrocyte; conditions: read-out: Activity
Method in brief: (§3)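 Mouse erythrocytes incubated 1 h at 37 °C with test agents over 1.95 to 125 µg/mL. Percent lysis is read for each concentration.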

[19] = Hemolytic activity in mouse erythrocytes assessed as hemolysis level at 15.6 ug/ml incubated for 1 hr at 37 degC; assay type: ADME, cell-based, Erythrocyte; conditions: read-out: Activity; method in brief: as §3
in vitro = conditions: mouse, mouse erythrocytes
Candida albicans [20] = assay: Antifungal activity against Candida albicans ATCC 10231 at 0.5 to 4 times MIC incubated for 3 to 24 hrs by time kill assay
Candida albicans [21] = assay: Antifungal carryover activity against Candida albicans ATCC 10231 assessed as 25% reduction in colony counts at 0.5 to 4 times MIC
Candida albicans [22] = assay: Effect on sterol composition in Candida albicans ATCC 64124 assessed as eburicol level at 1.95 ug/mL incubated for 10 mins by LC-MS analysis (reference value: 6.28%)
Candida albicans [23] = assay: Effect on sterol composition in Candida albicans ATCC 64124 assessed as lanosterol level at 1.95 ug/mL incubated for 10 mins by LC-MS analysis (reference value: 29.38%)
Candida albicans [24] = assay: Effect on sterol composition in Candida albicans ATCC 64124 assessed as ergosterol level at 1.95 ug/mL incubated for 10 mins by LC-MS analysis (reference value: 54.72%)

Row | Compound | MIC50 (Candida albicans [1]) [µM] | MIC (Pichia kudriavzevii) [µM] | MIC (Aspergillus flavus) [µM] | EC50 at 24 h [2] [µg/mL] | EC50 at 24 h [3] [µg/mL] | selectivity ratio [4] | selectivity ratio [5] | selectivity ratio [6] | selectivity ratio [7] | selectivity ratio [8] | viability (A549) [%] | viability (BEAS-2B) [%] | selectivity ratio [9] | selectivity ratio [10] | selectivity ratio [11] | Activity (Candida albicans [12]) | Activity (Candida albicans [17]) | hemolysis at 1 h, 1.95 ug/ml [18] [%] | hemolysis at 1 h, 15.6 ug/ml [19] [%] | hemolysis at 1 h, 62.5 ug/ml (in vitro) [%] | other results
1 | CCCC(O)(Cn1cncn1)c1ccc(Cl)cc1Cl (stereo not given) | 3.2 (≈ 0.961 µg/mL) | 0.2 (≈ 0.06 µg/mL) | 52 (≈ 15.6 µg/mL) | > 31.3 | > 31.3 | 16 | 8 | 8 | 16 | 8 | > 85 | > 85 | 522 | 1040 | 1040 |  |  |  |  |  | 
2 | CCCCCCC(O)(Cn1cncn1)c1ccc(F)cc1F (stereo not given) | 6.3 (≈ 1.95 µg/mL) | 0.39 (≈ 0.121 µg/mL) | 50.4 (≈ 15.6 µg/mL) | 35 (≈ 113 µM) | > 31.3 | 16 | 8 | 9 | 65 | 4 |  |  | 261 | 1170 | 1040 | Active | inactive | 0 | 8.2 | 26.3 | Activity (Candida albicans [13]): 1 log10CFU; Activity (Candida albicans [14]): Active; Activity (Candida albicans [15]): 1 log10CFU; Activity (Candida albicans [16]): >=2 log10CFU; Activity (Candida albicans [20]): Dose-dependent effect; Activity (Candida albicans [21]): inactive
3 | CCCCCC(O)(Cn1cncn1)c1ccc(F)cc1F (stereo not given) | 6.6 (≈ 1.95 µg/mL) | 0.81 (≈ 0.239 µg/mL) | 52.8 (≈ 15.6 µg/mL) | > 31.3 | > 31.3 | 4 | 4 | 4 | 32 | 1 |  |  | 130 | 1040 | 1040 |  | inactive | 0 | 0.9 | 25.2 | 
4 | CCCCC(O)(Cn1cncn1)c1ccc(Cl)cc1Cl (stereo not given) [HEXACONAZOLE] | 3.1 (≈ 0.974 µg/mL) | 0.19 (≈ 0.0597 µg/mL) | 12.4 (≈ 3.9 µg/mL) | > 31.3 | > 31.3 | 16 | 16 | 8 | 130 | 32 | > 85 | > 85 | 522 | 1040 | 1040 |  |  | 0 | 0 | 59 | 
5 | CCCCCCC(O)(Cn1cncn1)c1ccc(Cl)cc1Cl (stereo not given) | 2.8 (≈ 0.958 µg/mL) | 0.09 (≈ 0.0308 µg/mL) | 11.4 (≈ 3.9 µg/mL) | 20 (≈ 58.4 µM) | 28 (≈ 81.8 µM) | 29 | 14 | 10 | 58 | 5 | > 85 | > 85 | 933 | 667 | 933 | Active | inactive | 0 | 105 | 98 | Activity (Candida albicans [13]): 1 log10CFU; Activity (Candida albicans [14]): Active; Activity (Candida albicans [15]): 0.25 log10CFU; Activity (Candida albicans [20]): Dose-dependent effect; Activity (Candida albicans [21]): inactive; Activity (Candida albicans [22]): 47.97%; Activity (Candida albicans [23]): 28.99%; Activity (Candida albicans [24]): 5.73%
6 | CCCCCC(O)(Cn1cncn1)c1ccc(Cl)cc1Cl (stereo not given) | 3 (≈ 0.985 µg/mL) | 1.5 (≈ 0.492 µg/mL) | 11.9 (≈ 3.91 µg/mL) | 33 (≈ 101 µM) | > 31.3 | 32 | 16 | 17 | 65 | 8 | > 85 | > 85 | 65 | 1100 | 1040 |  |  | 0 | 0 | 100 | 
